This passage reports yeast fitness results from the RNAGym collection of RNA variant scans (doi:10.1126/science.aae0568).

To fix the notation:
B1: tRNA (parent)
chain: GUUCCGUUGGCGUAAUGGUAACGCGUCUCCCUCCUAAGGAGAAGACUGCGGGUUCGAGUCCCGUACGGAACG

This sample holds only a part of the variants without activity. Where only a bound is given, the exact number is not on record here.

Variants of B1 are the subject of the data set. Put plainly: yeast fitness relative to wild type (ratio to wild type); higher = fitter; tRNA-Arg(CCU), competitive growth, 37 C, YPD. The method, boiled down:
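Start and end populations of a pooled competition were compared by 100-nucleotide paired-end sequencing of gene amplicons. The Saccharomyces cerevisiae strains carried tRNA-Arg(CCU) gene variants at the native genomic locus, synthesised with a 3% per-site mutation rate at 69 sites, and competed in YPD at 37°C for 24 hours in six parallel replicates. Darwinian fitness relative to wild type was based on the change in genotype frequencies. Genotypes required ≥ 100 starting reads, and estimates < 0.5 were set to 0.5.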
On to GUUCCGUUGGCGUCAUGGUAACGCGUCUCCCUCCUAAGGCCAAGACUGUGGGUUAGAGUCCCGUACGGAUCG [A14C A40C G41C C49U C55A A70U], for which the yeast fitness is no more than 0.5.
GUUCCGUUGGCGUCUUGGUAACGCGUCUCCCUCCUAAGGAGAAGACUGCGGGUUCGAGUCCCGGAAGGAACG [A14C A15U U64G C66A]: the yeast fitness is no more than 0.5.
Next, GUUCCGUUGGCGUCUUGCUAACGCGUCUCCCUCCUAAGGAGAAGACUGCGGGUUCGAGUCCCGUACGGAACG [A14C A15U G18C]: 0.67; GUUCCGUUGGCGUCAUGGUAACGCGUCUCCCUCCUAAGGGGAAGACUGCGGGUUCGAGUCCGGUACGAAACG [A14C A40G C62G G68A]: no more than 0.5.
Next, GUUCCGUUGGCGUCAUGGUUACGCGUCUCCCUCCUAAGGAGAAGACUGCGGGUUCGAGUGCCGUACGGAACG [A14C A20U C60G]: 0.571.
For the variant GUUCCGUUGGCGUCGUGGUAACGCGUCUCCCUCCUAAGGAGAACACUGCGGGUUCGAGUACCGUACGGAACG [A14C A15G G44C C60A], the yeast fitness was no more than 0.5.
On to GUUCCGUUGGCGUCAUGGUUACGCCUCUCCCUCCUAAGGAGACGACUGCGGGUUCGAGUCCCGUACGGAACG [A14C A20U G25C A43C], for which the yeast fitness was no more than 0.5.
Consider GUUCCGUUGGCGUCAUGGUAACGCGUCUCCCUCCUAAGGAGAGGACUGCGGGUUCGAGUCCCGAACGGAACG [A14C A43G U64A], for which the yeast fitness was no more than 0.5.
Turning to GUUCCGUUGGCGUCAUGGUCACGCGUCUCCCUCUUAAGGAGAACACUGCCGGUUCGAGUCCUGUACGGAACG [A14C A20C C34U G44C G50C C62U], the yeast fitness is no more than 0.5.
As for GUUCCGUUGGCGUCAUGGUAACGCGUCUCCCUCCUAAGGAGGAGACUACGGGUUCGAGUCCCGUACGGAACG [A14C A42G G48A], the yeast fitness was no more than 0.5.
For GUUCCGUUGGCGUCAUGGUUACGCGUCUCCCUCCCAAGGAGAAGACUGCGGGUUCGAGUCCCGUGCGGUACG [A14C A20U U35C A65G A69U], the yeast fitness was no more than 0.5.
As for GUUCCGUUGGCGUCAUGGUAACGCGUCUCCCUCCUAAGGAGAGGACUGCGGGUUCGAGUCCCGUACGCAACG [A14C A43G G68C], the yeast fitness is 0.65.
Take GUUCCGUUGGCGUCAUGGUUACGCGUCUCCCUCCUAAGGAGAAGACUGCGGGUUCGAGUCCCGUACGGAACG [A14C A20U]: the yeast fitness was determined as 0.641.
For GUUCCGUUGGCGUCAUGGUAACGCGUCUCCCUCCUAAGGAGAUGACUGCGGGUUCGAGUCCCGUACGGAACG [A14C A43U], the yeast fitness was found to be 0.731.
With GUUCCGUUGGCGUCAUGGUAACGCGUCUCCCUCCUAAGGAGAGGACUGCGGGUUCGAGUCCCGUACGGAACG [A14C A43G] the figure was 0.628.
As for GUUCCGUUGGCGUCAUGGUCACGCGUCUCCCUGCUAAGGAGAAGACUGCGGGUUCGAGUCCCGUGCGGAACG [A14C A20C C33G A65G], the yeast fitness was no more than 0.5.
With GUUCCGUUGGCGUCAUGGUGACGCGUUUCCCUCCUAAGGAGAAGACUGCGGGUUCGAGUCCUGUACGGAACG [A14C A20G C27U C62U], the yeast fitness was no more than 0.5.
Take GUUCCGUUGGCGUCAUGGUGACGCGUCUCUCUCCUAAGGAGAAGACUGCGGGUUCGAGUCCCGUACGGAACG [A14C A20G C30U]: the yeast fitness is no more than 0.5.
GUUCCGUUGGCGUCUUGGUAACGCGUCUCCCUCCUAAGGAGAAGACGGCGGGUUCGAGUCCCGUACGGAACG [A14C A15U U47G]: the yeast fitness is no more than 0.5.
Regarding GUUCCGUUGGCGUCAUGGUUACGCGUCUCCAUCCUAAGGAGAAGACUGCGGGUUCGAGUCCCGUACGGAACG [A14C A20U C31A], the yeast fitness was no more than 0.5.
Regarding GUUCCGUUGGCGUCAUGGUUACGCGUCUCCUUCCUAAGGAGAAGACUGCGGGUUCGAGUCCCGUACGGAACG [A14C A20U C31U], the yeast fitness is no more than 0.5.
With GUUCCGUUGGCGUCAUGGUCACGCGUCUCCCUCCUAAGGAGGAAACCGCGGGUUCGAGUCCCGUACGGAACG [A14C A20C A42G G44A U47C], the yeast fitness is no more than 0.5.
In the case of GUUCCGUUGGCGUCAUGGUAACGCGUCUCCCUCCUAAGGGGAAGACUGUGGGUUCGAAUCCCGUACGGAACG [A14C A40G C49U G58A], the yeast fitness is no more than 0.5.
On to GUUCCGUUGGCGUCAUGGUAUCGCGUCUCCCUCCUAAGGGGAAGACUGCGGGUUCGAGUCCCGUCCGGAACG [A14C A21U A40G A65C], for which the yeast fitness came to 0.621.
Next, GUUCCGUUGGCGUCAUGGUAACGCGUCUCCCUCCUUAGGAGAAGACUGCGGGUUCGAGUCCCGUACGAAACG [A14C A36U G68A]: no more than 0.5; GUUCCGUUGGCGUCGUGGUAACGCCUCUCCCACCUAAGGAGACGACUGCGGGUUCGAGUCCCAUACGGCACG [A14C A15G G25C U32A A43C G63A A69C]: no more than 0.5.
On to GUUCCGUUGGCGUCAUGGUACCGCGUUUCCCUCCUAAGGAGAAGACUGCGGGUUCGAGUCCUGUACGGCACG [A14C A21C C27U C62U A69C], for which the yeast fitness is no more than 0.5.
Consider GUUCCGUUGGCGUCAUGGUAUCGCGUCUCCCUCCUAAGGAGCAGACUGCGGGUUCGACUCCCGAACGGCACG [A14C A21U A42C G58C U64A A69C], for which the yeast fitness is no more than 0.5.
With GUUCCGUUGGCGUCGUCGUAACGCGUCUCCCUCCUAAGGAGAAGCCUGCGGGUUCGAGUCCCGUACGGAACG [A14C A15G G17C A45C] the figure was no more than 0.5; with GUUCCGUUGGCGUCAUGGUACCGUGUCUCCCUCCUUAGGAGAUGACUGCGGGUUCAACUCCCGUAAGGAACG [A14C A21C C24U A36U A43U G56A G58C C66A], no more than 0.5.
In the case of GUUCCGUUGGCGUCAUGGUAGCGCGUCUACCUCUUAAGGAGAAGACUGCGGGUUCGAGUCCCGUACGGUACG [A14C A21G C29A C34U A69U], the yeast fitness worked out at 0.638.
Take GUUCCGUUGGCGUCAUGGUUACGCGUCUCCCUCCUAAGGAGAAGACUGCGGGUUCGAGUCCCGUACGGCACG [A14C A20U A69C]: the yeast fitness was no more than 0.5.
Next, GUUCCGUUGGCGUCAUGGUUACGCGUCUCCCUCCUAAGGAGAAGACUGCGGGUUCGAGUCCCGUACGGUACG [A14C A20U A69U]: 0.532; GUUCCGUUGGCGUCUUGGUAACGCGUUUCCCCCCGAAGGAGAAGACUGCGGGUUCGAGUCCCGUACGGAACG [A14C A15U C27U U32C U35G]: 0.584.
Turning to GUUCCGUUGGCGUCAUGGUAACGCGUCUCCCUCCUGAGGAGCAGACUGCGGGUUCGAGUCCCGUACGGAACG [A14C A36G A42C], the yeast fitness was 0.533.
With GUUCCGUUGGCGUCAUGGUAACGCGUCUCCCUCCUAUGGAGAAGACUGCGGGUUCGAGUCCCGUACGGAACG [A14C A37U] the figure was 0.655; with GUUCCGUUGGCGUCAUGGUAACGCGUCUCCCUCCUACGGAGAAGACUGCGGGUUCGAGUCCCGUACGGAACG [A14C A37C], 0.53.
